Screens as filed in PubChem BioAssay.
The list is not random: actives were taken first. Their share in the collection is about 4.7%.
MT1-MMP act inh – blockers of MT1-MMP proenzyme processing, primary screen, HT1080 RFP-PRO-GFP cells, GFP/RFP fluorescence | GFP/RFP ratio change, % at 20 µM | Matrix metalloproteinase-14 (Homo sapiens), P50281 | actives 0.061% (n = 360,000) | GFP/RFP ratio fluorescence, overnight; percent of plate control window, DMSO zero;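 active means GFP/RFP ratio change of at least 30% with cell ATP level not reduced by more than half and red fluorescence within 50% of control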
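Assay system: HT1080 RFP-PRO-GFP cells. Benchmarks: DMSO vehicle wells and RFP-L50D-GFP reporter cell wells. Times: overnight cell settling, then overnight compound exposure, 37 °C, 5% CO2. Compound: 20 µM single dose, 1% DMSO. Read-out basis: GFP/RFP fluorescence ratio.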
MPTP block – mitochondrial permeability transition pore inhibitors, primary screen, biochemical, isolated mouse mitochondria, absorbance | actives 1.4% (n = 360,000) | AID 602449, 2012 | inhibition, % at 10 µM | Ca2+ swelling absorbance, 30 min;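 active means inhibition of 50% or more, scaled per plate between neutral and stimulator controls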;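 further: 0% = DMSO wells given calcium and 100% = 1 mM EGTA wells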
NR3A LBD binder – binders of NR3A ligand-binding domain, primary screen, biophysical, differential scanning fluorimetry, uHTS; NR3A LBD differential scanning fluorimetry, Tm shift; 0% = protein alone, 100% = glycine-bound protein; Tm shift relative to glycine control, % at 25 µM; actives 2.5% (n = 340,000);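 active means melting temperature shift of at least 10% of the positive control shift, at one fixed dose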
SKN-1 inh – suppressors of acrylamide-induced Pgst-4::GFP reporter in worms, primary screen, SKN-1 inhibitor project, whole organism, uHTS, GFP/RFP fluorescence ratio, strain VP596; C. elegans VP596 Pgst-4::GFP/RFP ratio, 24 h; actives 0.49% (n = 360,000); AID 624304, 2012; inhibition, % at 21.8 µM;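 active means interference check ratio from 0.5 to 1.5 plus GFP to RFP signal ratio inhibition reaching or exceeding a fixed threshold, cut at about 30% in these data, passing the limit was not always enough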
ADAM10 inh – human ADAM10 inhibitors, primary screen, biochemical, QFRET, HTS | actives 0.62% (n = 370,000) | recombinant ADAM10, EDANS/DABCYL FRET peptide cleavage, 3 h | inhibition, % at 7 µM | AID 720582, 2013;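 active means inhibition above a per-campaign cutoff equal to the mean of compounds falling between control-based bounds plus 3 SD, cut at about 20% in these data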;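 further: 0% = DMSO wells while the 100% control is not disclosed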
ADAM17 inh – ADAM17 inhibitors, primary screen, biochemical, QFRET | Disintegrin and metalloproteinase domain-containing protein 17 (Homo sapiens), P78536 | recombinant ADAM17, EDANS/DABCYL FRET peptide cleavage | inhibition, % at 6.95 µM | actives 0.83% (n = 370,000);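 active means inhibition above the mean of compounds lying between control limits plus 3 SD, set per campaign, cut at about 8.5% in these data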;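 further: 0% = DMSO-only wells as the low control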
Target sequence (P78536 215-824 limits assumed): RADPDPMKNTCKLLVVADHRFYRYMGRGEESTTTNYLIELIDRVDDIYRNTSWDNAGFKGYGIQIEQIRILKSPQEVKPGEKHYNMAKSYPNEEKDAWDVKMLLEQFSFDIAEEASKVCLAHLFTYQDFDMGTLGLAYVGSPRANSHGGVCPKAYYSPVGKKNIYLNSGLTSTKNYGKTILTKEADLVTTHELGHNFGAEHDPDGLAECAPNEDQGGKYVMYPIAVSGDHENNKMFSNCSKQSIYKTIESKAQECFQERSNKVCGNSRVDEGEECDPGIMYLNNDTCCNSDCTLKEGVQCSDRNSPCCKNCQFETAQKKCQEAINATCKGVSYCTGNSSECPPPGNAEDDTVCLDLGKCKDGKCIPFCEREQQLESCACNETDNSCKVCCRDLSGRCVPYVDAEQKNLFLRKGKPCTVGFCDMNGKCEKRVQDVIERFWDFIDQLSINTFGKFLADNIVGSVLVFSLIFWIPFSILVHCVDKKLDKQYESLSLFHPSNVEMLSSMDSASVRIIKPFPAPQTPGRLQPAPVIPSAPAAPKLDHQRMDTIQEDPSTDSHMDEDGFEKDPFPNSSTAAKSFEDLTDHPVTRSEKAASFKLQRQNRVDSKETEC
Rh123 counter – fluorescence retest of MPTP screen hits in isolated mitochondria, single concentration; shares compounds with MPTP block; membrane potential, Rhodamine 123 fluorescence; inhibition, % at 10 µM; actives 78% (n = 5,000); in the data active means inhibition above about 22%;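 further: 0% = DMSO vehicle and 100% = positive control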
MPTP swell DR – mitochondrial permeability transition pore inhibitors, dose response, biochemical, absorbance, uHTS hits | AID 651561, 2012 | IC50, µM | shares compounds with MPTP block | actives 58% (n = 780) | isolated mitochondria swelling; in the data active means IC50 below about 20 µM
MPTP cs DR – fluorescent counter-screen in isolated mitochondria, dose response, counter-screen for MPTP inhibitor project, biochemical, fluorescence, uHTS hits. IC50, µM. actives 49% (n = 780). shares compounds with MPTP block. isolated mitochondria counterscreen, fluorescence read-out. AID 651564, 2012; in the data active means IC50 below about 80 µM
An asterisk follows results filed as active; i = inactive; nt = no result given.

SMILES	MT1-MMP act inh	MPTP block	NR3A LBD binder	SKN-1 inh	ADAM10 inh	ADAM17 inh	Rh123 counter	others
O=C(NNC(=S)Nc1ccc(Cl)cc1)c1ccccc1OC(F)F	4	73*	1	8	9	5	86*
COc1ccc(-c2cc(C(=O)N=Nc3c(O)[nH]c4ccccc34)[nH]n2)cc1	nt	nt	nt	nt	-1	0	nt
N#Cc1c(NC(=O)Cn2c(=O)oc3ccccc32)oc(-c2ccccc2)c1-c1ccccc1	6	95*	11*	-7	1	-2	44*
Nc1nc(C23CC4CCC(CC(C4)C2)C3)cs1	-6	64*	-2	5	9	1	-4	MPTP swell DR=i;MPTP cs DR=>80
CCC1CCCCN1C(=O)c1cccc(S(=O)(=O)Nc2cc(C(F)(F)F)ccc2Cl)c1 (configuration not stated)	-5	74*	4	10	13	3	81*
O=[N+]([O-])c1ccc(O)c(/C=N/n2cnc3ccccc32)c1	-16	69*	6	-5	-12	-4	79*
O=S(=O)(NCC1CCCN(Cc2ccccc2)C1)c1cccc2cccnc12 (configuration not stated)	-3	-1	-2	11	-4	-2	nt
Cc1nc(NS(=O)(=O)c2ccc(Cl)s2)c2c3c(sc2n1)CCCC3	0	84*	1	-1	-38	-10	77*
O=C(COC(=O)Cc1ccc(Cl)cc1)NCCc1ccccc1	-1	0	0	1	-6	-7	nt
CCCn1c(=O)[nH]c(=O)c2c1nc(-c1ccc(OC(F)F)c(OC)c1)n2CCOC	10	80*	-2	-5	-18	-5	-4	MPTP swell DR=>100;MPTP cs DR=>80
CCCCCCCCNC(C)C(O)c1ccc(SC(C)C)cc1 (configuration not stated)	-15	86*	2	6	0	-4	11
CCCCCCCCn1c(N2CCN(c3cccc(Cl)c3)CC2)nc2c1c(=O)[nH]c(=O)n2C	-15	17	0	-13	-3	-4	nt
CSc1nc2nc(-c3ccc(F)cc3)c(CCN3CCN(C)CC3)cn2n1	2	2	0	9	-6	-5	nt
Fc1cccc(NC(=S)NC2CCCCCCC2)c1	3	75*	4	9	0	2	98*
O=C(Nc1ccccc1)Nc1ccccc1NS(=O)(=O)c1cccs1	-2	61*	22*	1	2	1	65*
CCOC(=O)C1(CCOC)CCN(Cc2ccncc2)CC1	-6	0	1	1	-8	-1	nt
COc1ccc(CNn2cnnc2)c(O)c1	0	0	2	-2	-2	0	nt
Cc1cc(C)nc(SCC(=O)Nc2ccc(S(=O)(=O)Nc3nccs3)cc2)n1	1	0	1	12	14	1	nt
COc1cc(C[C@@H]2C(=O)OC[C@H]2Cc2ccc(OC)c(OC)c2)ccc1O	18	92*	3	1	1	3	80*
CCOC(=O)CCc1c(C)c2ccc(OC3CCCCC3=O)cc2oc1=O (configuration not stated)	-2	0	-2	-9	i	-281	nt
